Assays:
[1] = Biodistribution in rat blood was determined after 24 hours of intravenous administration of the compound; [125I]- is used as radioactive isotope; assay type: ADME, organism-based; conditions: in vivo
In short: (§1)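 Rats under ether anesthesia, three per group, received 10 μCi tracer in 0.2 mL saline into the femoral vein. They were killed by cardiac excision under ether at each time point. Organs were removed, weighed and counted. Percent dose per organ was calculated against a 1%-of-injected-dose standard counted at the same time.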

[2] = Distribution ratio in hippocampus and cerebellum was determined after 30 min of intravenous administration of the compound; [125I]- is used as radioactive isotope; assay type: ADME, tissue-based; conditions: rat, 0.5 h
In short: (§2)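 After femoral-vein injection of 10 μCi [¹²⁵I] tracer in 0.2 mL saline under ether anaesthesia (three rats per group), brain regions were dissected, weighed and counted: cortex (frontal plus occipital), hippocampus, hypothalamus and cerebellum. %dose/g was calculated against a diluted injected-dose standard. Ratio = (region − cerebellum)/cerebellum on a %dose/g basis, with cerebellum as the background region.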

[3] = Biodistribution in rat thyroid was determined after 60 min of intravenous administration of the compound; [125I]- is used as radioactive isotope; assay type: ADME, organism-based, Thyroid gland; conditions: in vivo, 1 h
In short: (§3)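 Rats, three per group, under ether anaesthesia, received 10 μCi of [¹²⁵I]-labelled tracer in 0.2 mL saline into the femoral vein. They were killed by cardiac excision under ether at each time point. Organs were removed, weighed and counted. Percent dose per organ was calculated against counts of a 1% aliquot of the injected dose (100-fold diluted) counted at the same time.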

[4] = Regional brain distribution in rat cerebellum was determined after 24 hours of intravenous administration of the compound; [125I]- is used as radioactive isotope; assay type: ADME, tissue-based; conditions: in vivo
In short: (§4)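 Rats, three per group, injected with 10 μCi tracer in 0.2 mL saline via the femoral vein under ether anesthesia and killed by cardiac excision at the stated time. Cortex (frontal plus occipital), striatum, hippocampus, cerebellum and hypothalamus were dissected, weighed and gamma-counted. Values are % dose/g, calculated by comparison with counts of a 100-fold diluted aliquot of the injected dose.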

[5] = Biodistribution in rat thyroid was determined after 2 min of intravenous administration of the compound; [125I]- is used as radioactive isotope; assay type: ADME, organism-based, Thyroid gland; conditions: in vivo; in short: as §3
[6] = Biodistribution in rat thyroid was determined after 6 hours of intravenous administration of the compound; [125I]- is used as radioactive isotope; assay type: ADME, organism-based, Thyroid gland; conditions: in vivo; in short: as §3
[7] = Biodistribution in rat brain was determined after 11 hours of intravenous administration of the compound; [125I]- is used as radioactive isotope; assay type: ADME, organism-based; conditions: in vivo; in short: as §1
[8] = Regional brain distribution in rat cortex was determined after 240 min of intravenous administration of the compound; [125I]- is used as radioactive isotope; assay type: ADME; conditions: in vivo, 4 h; in short: as §4
[9] = Regional brain distribution in rat striatum was determined after 30 min of intravenous administration of the compound; [125I]- is used as radioactive isotope; assay type: ADME, tissue-based; conditions: in vivo, 0.5 h; in short: as §4
[10] = Biodistribution in rat muscle was determined after 240 min of intravenous administration of the compound; [125I]- is used as radioactive isotope; assay type: ADME, organism-based, Muscle tissue; conditions: in vivo, 4 h; in short: as §3
[11] = Regional brain distribution in rat cortex was determined after 60 min of intravenous administration of the compound; [125I]- is used as radioactive isotope; assay type: ADME; conditions: in vivo, 1 h; in short: as §4
[12] = Biodistribution in rat liver was determined after 30 min of intravenous administration of the compound; [125I]- is used as radioactive isotope; assay type: ADME, organism-based; conditions: in vivo, 0.5 h; in short: as §1
[13] = Regional brain distribution in rat cortex was determined after 6 hours of intravenous administration of the compound; [125I]- is used as radioactive isotope; assay type: ADME; conditions: in vivo; in short: as §4
[14] = Regional brain distribution in rat striatum was determined after 6 hours of intravenous administration of the compound; [125I]- is used as radioactive isotope; assay type: ADME, tissue-based; conditions: in vivo; in short: as §4
[15] = Distribution ratio in striatum and cerebellum was determined after 2 min of intravenous administration of the compound; [125I]- is used as radioactive isotope; assay type: ADME, tissue-based; conditions: rat
In short: (§5)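 Rats, three per group, given 10 μCi tracer in 0.2 mL saline into the femoral vein under ether anesthesia, then killed by cardiac excision at the stated time. Brain regions were dissected, weighed and counted. Percent dose/g was calculated against a 1% diluted aliquot of the injected dose. The ratio is (region − cerebellum)/cerebellum on a % dose/g basis, with cerebellum as background.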

[16] = Regional brain distribution in rat hippocampus was determined after 6 hours of intravenous administration of the compound; [125I]- is used as radioactive isotope; assay type: ADME, tissue-based; conditions: in vivo; in short: as §4
[17] = Distribution ratio in hypothalamus and cerebellum was determined after 60 min of intravenous administration of the compound; [125I]- is used as radioactive isotope; assay type: ADME, tissue-based; conditions: rat, 1 h; in short: as §5
[18] = Biodistribution in rat muscle was determined after 6 hours of intravenous administration of the compound; [125I]- is used as radioactive isotope; assay type: ADME, organism-based, Muscle tissue; conditions: in vivo; in short: as §3
[19] = Biodistribution in rat blood was determined after 30 min of intravenous administration of the compound; [125I]- is used as radioactive isotope; assay type: ADME, organism-based; conditions: in vivo, 0.5 h; in short: as §1
[20] = Distribution ratio in cortex and cerebellum was determined after 6 hrs of intravenous administration of the compound; [125I]- is used as radioactive isotope; assay type: ADME, tissue-based; conditions: rat; in short: as §2
[21] = Regional brain distribution in rat striatum was determined after 240 min of intravenous administration of the compound; [125I]- is used as radioactive isotope; assay type: ADME, tissue-based; conditions: in vivo, 4 h; in short: as §4
[22] = Regional brain distribution in rat hypothalamus was determined after 240 min of intravenous administration of the compound; [125I]- is used as radioactive isotope; assay type: ADME, tissue-based; conditions: in vivo, 4 h; in short: as §4
[23] = Biodistribution in rat blood was determined after 60 min of intravenous administration of the compound; [125I]- is used as radioactive isotope; assay type: ADME, organism-based; conditions: in vivo, 1 h; in short: as §1
[24] = Biodistribution in rat liver was determined after 2 min of intravenous administration of the compound; [125I]- is used as radioactive isotope; assay type: ADME, organism-based; conditions: in vivo; in short: as §1
[25] = Regional brain distribution in rat hypothalamus was determined after 6 hours of intravenous administration of the compound; [125I]- is used as radioactive isotope; assay type: ADME, tissue-based; conditions: in vivo; in short: as §4
[26] = Biodistribution in rat heart was determined after 240 min of intravenous administration of the compound; [125I]- is used as radioactive isotope; assay type: ADME, organism-based; conditions: in vivo, 4 h; in short: as §1
[27] = Biodistribution in rat blood was determined after 2 min of intravenous administration of the compound; [125I]- is used as radioactive isotope; assay type: ADME, organism-based; conditions: in vivo; in short: as §1
[28] = Biodistribution in rat skin was determined after 24 hours of intravenous administration of the compound; [125I]- is used as radioactive isotope; assay type: ADME, organism-based, Zone of skin; conditions: in vivo; in short: as §3
[29] = Regional brain distribution in rat cortex was determined after 30 min of intravenous administration of the compound; [125I]- is used as radioactive isotope; assay type: ADME; conditions: in vivo, 0.5 h; in short: as §4
[30] = Distribution ratio in hippocampus and cerebellum was determined after 2 min of intravenous administration of the compound; [125I]- is used as radioactive isotope; assay type: ADME, tissue-based; conditions: rat; in short: as §2
[31] = Distribution ratio in hypothalamus and cerebellum was determined after 11 hours of intravenous administration of the compound; [125I]- is used as radioactive isotope; assay type: ADME, tissue-based; conditions: rat; in short: as §2
[32] = Regional brain distribution in rat cerebellum was determined after 60 min of intravenous administration of the compound; [125I]- is used as radioactive isotope; assay type: ADME, tissue-based; conditions: in vivo, 1 h; in short: as §4
[33] = Regional brain distribution in rat cortex was determined after 2 min of intravenous administration of the compound; [125I]- is used as radioactive isotope; assay type: ADME; conditions: in vivo; in short: as §4
[34] = Biodistribution in rat lung was determined after 60 min of intravenous administration of the compound; [125I]- is used as radioactive isotope; assay type: ADME, organism-based; conditions: in vivo, 1 h; in short: as §1

Compound: CN(C)Cc1ccccc1Oc1ccc(I)cc1N
- Dose [1]: 0.7%
- Dose/g [2]: 0.68%
- Dose [3]: 0.41%
- Dose/g [4]: 0.0049%
- Dose [5]: 0.1%
- Dose [6]: 2.68%
- Dose [7]: 0.02%
- Dose/g [8]: 0.12%
- Dose/g [9]: 1.16%
- Dose [10]: 6.27%
- Dose/g [11]: 0.95%
- Dose [12]: 7.1%
- Dose/g [13]: 0.04%
- Dose/g [14]: 0.068%
- Dose/g [15]: 0.01%
- Dose/g [16]: 0.059%
- Dose/g [17]: 1.92%
- Dose [18]: 5.01%
- Dose [19]: 4.56%
- Dose/g [20]: 0.58%
- Dose/g [21]: 0.24%
- Dose/g [22]: 0.32%
- Dose [23]: 3.89%
- Dose [24]: 5.71%
- Dose/g [25]: 0.09%
- Dose [26]: 0.08%
- Dose [27]: 5.75%
- Dose [28]: 4.02%
- Dose/g [29]: 1.25%
- Dose/g [30]: 0.13%
- Dose/g [31]: 0.44%
- Dose/g [32]: 0.41%
- Dose/g [33]: 1.16%
- Dose [34]: 1.79%
